For one series, the system named is Plasmodium falciparum. Kind of series: Antimalarial activity against Plasmodium falciparum W2 infected in human erythrocytes assessed as reduction of parasitemia after 48 hrs by flow cytometry. The series is classed as functional, organism-based. Particulars: W2, 48 h. In short, it runs like this: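 Erythrocytic-stage W2 parasites cultured in human erythrocytes in RPMI-1640 with 10% human serum or 0.5% Albumax; sorbitol-synchronized to ring stage. Serial dilutions from 10 mM stocks; 2% hematocrit, 1% parasitemia, 3% O2/5% CO2/N2, 48 h.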
For orientation: A flow cytometer gives signals particle by particle.

The nature of series [1]: Solubility of the compound in water at pH 7. The class given is physicochemical.
The next series deals with Jurkat. Kind of series: Cytotoxicity against human Jurkat cells after 72 hrs by MTT assay. The class given is cell-based. The essentials: (§1)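 Each cell line exposed to compounds over a 12-point concentration curve in triplicate for 72 h; viability read by MTT, IC50 determined.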
The next series deals with HeLa. Kind of series: Cytotoxicity against human HeLa cells after 72 hrs by MTT assay. The class given is cell-based. In short, it runs like this:
as §1

In brackets after ≈: the same amount, converted by molar mass.

As for `O=C(O)CCc1cccc2c1B(O)OCC2`, the IC50 – broadly, the concentration that inhibits the measured activity by half – in the series on Plasmodium falciparum is above 5000 nM.
Regarding `O=C(O)CCCc1cccc2c1B(O)OC2`, the IC50 in the series with Plasmodium falciparum worked out at 620 nM.
Regarding `NCCCc1cccc2c1B(O)OC2`, the half-maximal inhibitory concentration (IC50) in the series on Plasmodium falciparum was found to be 520 nM.
As to `CN(CC(=O)O)c1cccc2c1B(O)OC2`, in the series with Plasmodium falciparum, the IC50 was above 5000 nM.
On the same count and under the same terms, under `CN(C)C(=O)CCc1cccc2c1B(O)OC2` stands above 5000 nM.
Regarding `CC(=O)CCc1cccc2c1B(O)OC2`, the IC50 in the series with Plasmodium falciparum came to 2720 nM.
Take `NC(=O)CCc1cccc2c1B(O)OC2`: the IC50 in the series with Plasmodium falciparum was 1300 nM.
Still for that read-out and setting: the value for `O=C(O)CCCCc1cccc2c1B(O)OC2` was 2010 nM; that for `O=C(O)CCc1ccc2c(c1)COB2O` was 2890 nM.
On to `O=C(O)CNc1cccc2c1B(O)OC2`, for which, in the series with Plasmodium falciparum, the IC50 stood at 950 nM.
On to `O=C(O)CCc1cccc2c1B(O)OC2`, for which the solubility (commonly how much of the substance goes into solution per volume) in series [1] came out at 750 µg/mL (≈ 3.64 mM). Also, the IC50 in the series on Jurkat was 60500 nM; with HeLa it was above 100000 nM; in the series on Plasmodium falciparum it was 26 nM.
As to `O=C(O)CCc1cccc2c1COB2O`, the IC50 with Plasmodium falciparum is above 5000 nM.
Same read-out and setting: the value for `O=C(O)CCc1ccc2c(c1)B(O)OC2` was 120 nM; that for `N#CCCc1cccc2c1B(O)OC2` was 1020 nM.
For the molecule `CC(C)(Cc1cccc2c1B(O)OC2)C(=O)O`, the IC50 in the series on Plasmodium falciparum is above 5000 nM.
On to `O=C(O)COc1cccc2c1B(O)OC2`, for which, in the series with Plasmodium falciparum, the 50% inhibitory concentration (IC50) amounted to 460 nM.
Consider `OB1OCc2cccc(CCc3nn[nH]n3)c21`, for which the IC50 in the series on Plasmodium falciparum came to 160 nM.
Same read-out and setting: under `CC1(C)OB(O)c2c(CCC(=O)O)cccc21` stands above 5000 nM.
For `COC(=O)CCc1cccc2c1B(O)OC2`, in the series with Plasmodium falciparum, the concentration for half-maximal inhibition (IC50) worked out at 320 nM.
With `O=C(CCc1cccc2c1B(O)OC2)NS(=O)(=O)C1CC1`, in the series with Plasmodium falciparum, the half-maximal inhibitory concentration (IC50) was 460 nM.

For the origin of these results see ChEMBL document CHEMBL1641498, “Synthesis and structure-activity relationships of novel benzoxaboroles as a new class of antimalarial agents” (Bioorg Med Chem Lett, 2011).
